A selection: hits, their analogues and other compounds. The true share with any hit is near 3.5%.
FXIIa inh 1536 – blocks human coagulation factor XIIa protease activity; P00748; purified FXIIa, Boc-QGR-AMC fluorogenic substrate, 2 h; inhibition, % at 5 µM; actives 0.3% (n = 220,000); AID 800; in the data active = inhibition above about 40%;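 note: 0% = enzyme with no compound and 100% = blank without enzyme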
AHR act – human AHR activation; P35869; AHR-responsive luciferase reporter cells, luminescence; activation, % at 5 µM; actives 2.5% (n = 320,000); AID 2796; in the data active = activation above about 47%;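 note: 0% = vehicle wells and 100% = reference agonist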
STAT3 act – activators of IL-6 induced STAT3 signaling | actives 0.91% (n = 190,000) | AID 871 | U3A cells, IL-6 STAT3-luciferase reporter, luminescence; 100% = signal with IL-6 EC80 alone | activation (% of control), % at 5.6 µM;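 active = activation above the screen-wide mean of compound activation plus 3 SD, cut at about 130% in these data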;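 note: 0% = background luminescence of wells with medium and substrate only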
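Material: STAT3-luciferase reporter U3A cells. Controls: IL-6-treated wells, 100% activation. Read-out: % activation versus median of IL-6-stimulated wells. Probe or stimulus: IL-6 stimulus at 33 ng/mL final. Timing: compound 1 h, then IL-6 6 h at 37 °C. Signal: reporter luminescence signal.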
FXIa inh – factor XIa (human) inhibition; AID 798; actives 0.14% (n = 220,000); purified FXIa, Boc-Glu-Ala-Arg-AMC fluorogenic substrate; inhibition, % at 5 µM;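 active = inhibition of at least 40%; inactive = inhibition below 40%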;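 note: fluorescence of freed AMC excited at 355 nm; 0% = enzyme without compound and 100% = no enzyme blank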
Target sequence (P03951 19-387 limits assumed): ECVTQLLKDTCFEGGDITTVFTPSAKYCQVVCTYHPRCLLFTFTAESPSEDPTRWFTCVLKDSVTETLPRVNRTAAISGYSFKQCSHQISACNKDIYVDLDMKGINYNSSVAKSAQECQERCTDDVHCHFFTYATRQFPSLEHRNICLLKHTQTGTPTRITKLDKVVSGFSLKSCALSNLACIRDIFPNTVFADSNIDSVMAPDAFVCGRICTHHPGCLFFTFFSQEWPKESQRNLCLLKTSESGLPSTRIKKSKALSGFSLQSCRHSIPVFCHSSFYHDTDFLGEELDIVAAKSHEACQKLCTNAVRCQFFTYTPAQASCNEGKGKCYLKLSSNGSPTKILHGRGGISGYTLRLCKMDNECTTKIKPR
Target sequence (P03951 388-625 limits assumed): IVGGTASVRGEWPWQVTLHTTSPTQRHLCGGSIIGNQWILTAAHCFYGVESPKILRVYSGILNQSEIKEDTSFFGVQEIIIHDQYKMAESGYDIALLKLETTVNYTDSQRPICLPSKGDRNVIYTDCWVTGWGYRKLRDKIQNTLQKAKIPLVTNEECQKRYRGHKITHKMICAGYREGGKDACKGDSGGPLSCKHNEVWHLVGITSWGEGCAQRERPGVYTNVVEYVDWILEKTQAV
hK5 inh – inhibitors of human kallikrein 5; Q9Y337; recombinant hK5, fluorogenic AMC substrate cleavage; inhibition, % at 5 µM; actives 0.59% (n = 210,000); AID 873;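 active = inhibition of 40% or more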;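 note: 0% = enzyme controls without compound and 100% = no-enzyme blanks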
Thrombin inh – blocks human thrombin protease activity; AID 1046; inhibition, % at 5 µM; alpha-thrombin, Boc-VPR-AMC fluorogenic substrate cleavage; actives 0.26% (n = 220,000);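 active = inhibition at or above 40%; inactive = inhibition below 40%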;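 note: 0% = enzyme with no compound and 100% = wells without enzyme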
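signal = AMC fluorescence, 355/460 nm | material = human alpha-thrombin enzyme | control set = enzyme without compound as high, wells lacking enzyme as low | times = reaction at room temperature | read-out basis = percent inhibition scaled between no-compound controls and no-enzyme blanks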
* = called active by the depositor; . = no result given.

SMILES	FXIIa inh 1536	AHR act	STAT3 act	FXIa inh	hK5 inh	Thrombin inh
Cc1ccc(C(=O)c2cc3c(cc2N)OCCO3)cc1	26.2	13.3	103.8	4.3	1.3	-1.9
CC(=O)c1c(NC(=O)c2ccccc2)[nH]c(-c2ccccc2)nc1=S	1.5	16.3	99.1	-6.6	-12.3	0.6
COc1ccccc1OCCCn1c(=O)oc2ccc(C)cc21	12.0	59.7*	92.7	0.9	-11.6	1.6
Cc1cccc(-n2c(C)c(C)c3c(N)ncnc32)c1	.	16.4	.	.	.	.
O=[N+]([O-])c1cc(Cl)ccc1-c1nc(-c2ccccc2)no1	40.0	43.8	102.9	12.2	75.1*	33.6
COc1ccc(CN2C(=O)c3cccnc3C2=O)cc1S(=O)(=O)N1CCOc2ccc(C)cc21	.	-2.5	.	.	.	.
O=C(NCCSc1c[nH]c2ccccc12)c1ccc2c(c1)OCO2	-0.5	50.5*	94.6	-3.8	-2.2	-0.4
Cc1cc2cc(C=O)c(Cl)nc2cc1C	6.2	0.5	102.5	-3.2	-4.9	-7.0
Cc1cc(O)c(NC(=O)c2cc([N+](=O)[O-])ccc2Cl)cc1C	0.2	36.6	134.2*	-5.2	8.1	-13.7
CCc1ccc(N2CC(C(=O)Nc3ccccc3F)CC2=O)cc1 (stereo unspecified)	10.1	2.1	103.3	3.7	87.5*	104.0*
CC(C)CC(C(=O)N1CCc2ccccc2C1)N1C(=O)c2ccccc2C1=O (stereo unspecified)	17.5	38.0	134.2*	6.3	-8.1	3.6
COc1cccc(NC(=O)COc2ccc(S(=O)(=O)NC(C)C)cc2)c1	20.7	5.9	97.2	15.8	50.5*	30.7
CCSc1cc(C)nc2c(-c3ccccc3)cnn12	5.4	25.0	.	0.2	-2.1	2.8
Nn1cc(-c2ccccc2)nc1SCC(=O)N1CCN(S(=O)(=O)c2ccccc2)CC1	8.3	52.1*	98.3	-7.2	1.8	-7.6
COc1ccccc1C(=O)N/N=C(\C)c1cccnc1	.	58.5*	.	.	.	.
CCS(=O)(=O)c1ccc2oc(Nc3ccc(OC)cc3)nc2c1	11.8	33.1	101.3	3.3	4.6	7.8
Cc1ccccc1Nc1nc(N)nc(COC(=O)c2ccco2)n1	.	0.8	.	.	.	.
Cc1ccc2c(c1)NC(=O)C(CC(=O)NCCCN1CCCCC1C)O2 (stereo unspecified)	11.9	0.2	97.6	3.4	47.3*	13.3
Cn1ncc2c(Nc3cccc(Cl)c3)nc(Nc3cccc(Cl)c3)nc21	5.9	29.3	.	2.6	-1.9	-4.2
O=C(O)CCn1c2ccccc2c2nc3ccccc3nc21	.	60.0*	.	.	.	.
Cc1ccc2cc(C=O)c(N(C)C)nc2c1	13.0	35.3	134.3*	10.5	-5.9	-0.8
O=C(NC1CC1)c1nc2c(nnn2Cc2ccccc2Cl)c(=O)[nH]1	3.0	-0.6	111.9	-0.2	-9.9	-4.8
Cn1c(SCC(=O)NNC(=S)Nc2ccccc2)nnc1-c1ccncc1	8.3	-3.0	.	-0.6	-3.6	50.2*
C#CCOCCOCCOCCNc1nc(N2CCN(C(=O)[C@H](CCCCN)n3cc(CN)nn3)CC2)nc(N2CCN(C(=O)[C@H](CC(N)=O)n3cc(C(N)[C@H](C)CC)nn3)CC2)n1 (stereo partly specified)	.	-1.9	.	.	.	.
COc1ccc(-c2cc(C(=O)OCC(=O)N(C)C)c3ccccc3n2)cc1	4.4	7.3	85.1	-2.0	-4.3	-2.3
SMILES	FXIIa inh 1536	AHR act	STAT3 act	FXIa inh	hK5 inh	Thrombin inh
Cc1cc(C)n2nc(C(=O)NNC(=O)c3ccccc3)nc2n1	6.3	-0.9	101.6	-0.1	0.6	-9.5
COc1ccccc1NC(=O)c1cccnc1	-8.4	67.8*	102.8	-8.3	12.2	-5.7
O=c1c2cc(Cl)ccc2[nH]c(=S)n1Cc1ccco1	10.8	36.7	107.4	-10.7	-34.9	-1.8
CN(c1ccccc1)S(=O)(=O)c1cccc(NC(=O)c2ccc(=O)[nH]n2)c1	.	1.4	.	.	.	.
CCN(CC)S(=O)(=O)c1ccc2c(c1)c(=O)c(C(=O)NCc1ccc3c(c1)OCO3)cn2C	13.5	5.0	103.9	7.4	-2.9	64.2*
O=C(O)C(=O)/C(=C\c1ccsc1)c1ccc2ccccc2n1	.	77.2*	.	.	.	.
Cc1onc(-c2c(F)cccc2Cl)c1C(=O)N(C)C1CCCCC1	.	3.3	.	.	.	.
O=C1c2ccccc2C(=O)N1CCN1CCCCC1	25.3	0.9	97.7	0.9	51.2*	31.1
O=C(N/C(=C/c1cccnc1)C(=O)N1CCCCCC1)c1cccc(Br)c1	.	48.5*	.	.	.	.
Cc1cc(-c2nc3ncccc3o2)ccc1NC(=S)NC(=O)C(C)C	.	4.0	92.2	37.1	19.5	40.4*
CO/N=C/c1ccc(Sc2ccccc2N)c([N+](=O)[O-])c1	44.5*	33.5	88.8	-2.5	-2.7	-6.5
CCc1ccc(Nc2ncccc2C#N)cc1	20.0	52.1*	128.7	15.4	-7.5	-0.8
Cc1ccc(C(=O)N/N=C\c2ccccc2[N+](=O)[O-])cn1	6.1	.	89.4	-6.0	-27.4	-0.3
O=C1CCCCc2sc(Br)c([N+](=O)[O-])c2N1	7.5	-0.1	.	0.0	-1.0	-11.5
Fc1cccc(Nc2nc3ccccc3n3nnnc23)c1	8.8	46.7	116.3	6.6	-4.9	-0.8
CC1CCN(C(=O)c2nc[nH]c2C(=O)N2CCC(C)CC2)CC1	.	-2.3	.	.	.	.
CCN1C(=O)C(F)(CC)C(=O)c2ccccc21 (stereo unspecified)	0.8	2.3	97.2	-11.6	-10.2	-14.0
CN(C)c1ccc(N=C/C=C2\N(C)c3ccccc3C2(C)C)cc1	11.2	150.1*	100.5	4.8	4.5	6.5
Cc1cc(C)c2[nH]c3nc(SCC(=O)O)nnc3c2c1	.	49.6*	.	.	.	.
C=CCc1ccccc1OCCn1ccnc1	5.7	12.4	111.1	5.0	5.3	-0.2
Cc1ccc(S(=O)(=O)N2CCC(C(=O)OCC(=O)Nc3cc(S(C)(=O)=O)ccc3Cl)CC2)cc1C	.	-4.0	.	.	.	.
Cc1ccc2c(c1)-c1nc3ccccc3cc1C2=NC1CCCCC1	9.9	78.8*	98.7	2.8	3.9	-4.3
CN(C)/C=N/c1cnc(C(=O)c2ccc(Cl)cc2)n1C	-2.0	4.0	103.0	-4.2	1.4	-6.4
COc1ccc(C(=O)/C=C2\Sc3ccccc3N2C)cc1	5.6	50.4*	114.8	-2.6	4.6	3.7
CC(C)c1cc(NC(=O)CSc2nnc(-c3ccccc3F)n2C)on1	12.3	-2.3	93.9	5.1	7.3	-1.9
O=C(c1cccnc1)n1nc(-c2ccco2)nc1NCc1cccs1	7.6	.	95.4	2.4	-0.5	96.8*
O=C(COC(=O)CSc1ccc(F)cc1)NC1CCCCCC1	.	-1.2	.	.	.	.
Cc1cc(/C=C2/NC(=O)N(c3ccccc3)C2=O)c(C)n1-c1cccnc1	12.2	108.8*	112.4	3.7	-14.0	-6.7
Cn1c(=O)cc(OCC(=O)N2CCCc3ccccc32)c2ccccc21	-17.9	49.9*	94.6	-6.8	-12.4	-10.1
CCNc1sc(C(=O)c2cccs2)c(N)c1-c1nc2ccccc2s1	-14.1	55.1*	116.0	9.1	-18.4	-5.4

Compound activity (PubChem)
